The values below come from ChEMBL document CHEMBL1146632, “Styrylheterocycles: a novel class of inhibitors on lipopolysaccharide-Induced nitric oxide production” (Bioorg Med Chem Lett, 2003).

Assay [1] deals with RAW264.7. Briefly: Inhibitory activity against nitric oxide production in lipopolysaccharide-activated mouse macrophage RAW264.7 cells. It counts as functional, cell-based. In a few lines:
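RAW264.7 cells in phenol-red-free DMEM with 10% FBS were plated at 8×10⁵ cells/mL and grown 24 h. The medium was then renewed, and cells were exposed to LPS with or without test sample for 20 h. Nitrite in the medium, taken as the NO indicator, was measured in triplicate with Griess reagent (0.1% naphthylethylenediamine, 1% sulfanilamide, 5% H₃PO₄). Inhibition was calculated as % of the vehicle-treated control, and IC₅₀ was taken from dose-response curves.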

Assay [2] has as its system RAW264.7. Briefly: Inhibitory activity of the compound against nitric oxide production in lipopolysaccharide-activated mouse macrophage RAW264.7 cells.

Each structure is given as a SMILES string.

Compound `COc1cc(/C=C\c2ccsc2)cc(OC)c1OC` gave an IC50 with RAW264.7 [1] of 5.6 µM.
In the assay with RAW264.7 [1], `COc1ccc(/C=C/c2cccs2)cc1` gave an IC50 of more than 50 µM.
The same measure, in the same setting: for `COc1cc(/C=C/c2ccco2)cc(OC)c1OC` the value was 5.9 µM; for `COc1cc(/C=C\c2cccs2)cc(OC)c1`, more than 50 µM.
Compound `COc1cc(/C=C/c2ccsc2)cc(OC)c1OC` registered an IC50 with RAW264.7 [2] of 7.8 µM.
In the case of `COc1cc(/C=C/c2cccs2)cc(OC)c1OC`, in the assay on RAW264.7 [1], the IC50 was found to be 5.3 µM.
Take `COc1cc(/C=C\c2ccoc2)cc(OC)c1OC`: in the assay on RAW264.7 [1], the IC50 was 6.6 µM.
As for `COc1ccc(/C=C\c2cccs2)cc1`, in the assay on RAW264.7 [1], the IC50 is more than 50 µM.
In the assay with RAW264.7 [1], `COc1cc(/C=C/c2cccs2)cc(OC)c1` yielded an IC50 of more than 50 µM.
With `COc1cc(/C=C/c2ccoc2)cc(OC)c1OC`, the IC50 in the assay with RAW264.7 [1] was found to be 9.5 µM. This lies in the single-digit micromolar range.
`Oc1ccc(/C=C/c2cc(O)cc(O)c2)cc1` [RESVERATROL] had an IC50 with RAW264.7 [1] of 15.9 µM.
